Series [1] deals with Rattus norvegicus. The series can be described thus: Antiallodynic effect in Wistar rat chronic constriction injury model assessed as cross tolerance developement pretreated with morphine at 3.5 nmol, it qd for 6 days administered from 7 days post CCI challenge to day 13 measured 30 mins post compound challenge by Von Frey test. Format: functional, organism-based. The method, boiled down: (§1)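 CCI Wistar rats were made tolerant by 6 days of once-daily i.t. dosing (morphine 3.5 nmol or hybrid 1 nmol). On day 13 they received a single i.t. challenge (morphine 3.5 nmol or hybrid 1 nmol) against repeated-vehicle controls. Von Frey and cold plate tests were run 30 min later. Data are %MPE, 6-8 rats/group, ANOVA with Bonferroni.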

In series [2] the test system is Rattus norvegicus. In words: Toxicity in Wistar rat assessed as death at 9.5 nmol, iv. Format: organism-based. To be noted: in vivo.
Series [3] has as its system Rattus norvegicus. The series can be described thus: Toxicity in Wistar rat assessed as seizures at 9.5 nmol, iv. Format: organism-based. The following applies: in vivo.
Series [4] relates to Rattus norvegicus. In words: Reduction of hyperalgesia in it dosed Wistar rat measured 7 days post CCI challenge by cold plate test. Type of series: functional. The procedure, abridged: (§2)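 In catheterized male Wistar rats with sciatic CCI, a single i.t. dose in water for injection was given on day 7. Thermal hyperalgesia was measured 30 min later as latency to hind-paw shake on a 5 °C cold plate. Data are %MPE, 6-12 rats/group, ANOVA with Bonferroni.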

Series [5] concerns Rattus norvegicus. The series can be described thus: Antiallodynic effect in Wistar rat chronic constriction injury model assessed as tolerance to neuropathic pain at 1 nmol, it qd for 6 days administered from 7 days post CCI challenge to day 13 by cold plate test. Type of series: functional, organism-based. The method, boiled down: (§3)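 CCI Wistar rats received once-daily i.t. injections (morphine 3.5 nmol, hybrids 1 nmol, in water for injection) from day 7 to day 13 after CCI. Von Frey and 5 °C cold plate tests were run 30 min after each dose. Data are %MPE and AUC, 12-16 rats/group, ANOVA with Bonferroni.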

Series [6] is filed under the species Rattus norvegicus. In words: Antinociceptive activity in Wistar rat at 0.1 to 11 nmol, it after 30 mins to 2 hrs by tail flick test. Type of series: functional, organism-based.
The species named for series [7] is Rattus norvegicus. In words: Selectivity ratio of Ki for rat brain DOR to Ki for rat brain MOR.
Series [8] is filed under the species Rattus norvegicus. In words: Reduction of hyperalgesia in Wistar rat chronic constriction injury model at 1 nmol, it measured 7 days post CCI challenge by cold plate test. Format: functional, organism-based. The procedure, abridged: as §2
Series [9] has as its system Rattus norvegicus. In words: Antiallodynic effect in Wistar rat chronic constriction injury model assessed as tolerance to neuropathic pain at 1 nmol, it qd for 6 days administered from 7 days post CCI challenge to day 13 by Von Frey test. Type of series: functional, organism-based. The procedure, abridged:
as §3

For series [10], the species on record is Rattus norvegicus. The series can be described thus: Antinociceptive activity in Wistar rat at 1 nmol, it after 30 mins by tail flick test. Type of series: functional. The method, boiled down:
(§4)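 Naive male Wistar rats (250-300 g) with i.t. catheters received a single i.t. injection in water for injection (5 µl plus 10 µl flush), 7 days after catheter implantation. Tail-flick latency to a light-bulb heat stimulus at two-thirds of tail length was read 30 min post-dose (timepoints up to 180 min), with a 9 s cut-off. Data are %MPE = (TL-BL)/(cut-off-BL)×100, 7-12 rats/group, ANOVA with Bonferroni.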
For orientation: Hot-plate and tail-flick tests time the reaction to a heat stimulus.

For series [11], the species on record is Rattus norvegicus. In words: Toxicity in Wistar rat chronic constriction injury model at 1 nmol, it measured 7 days post CCI challenge. Format: organism-based. To be noted: in vivo, icv_or_intrathecal, 168 h.
The species named for series [12] is Rattus norvegicus. In words: Antiallodynic effect in Wistar rat chronic constriction injury model at 1 nmol, it measured 7 days post CCI challenge by Von Frey test. Format: functional. The method, boiled down:
(§5)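 Male Wistar rats (300-350 g) with i.t. catheters (L4-L6) had CCI made by four loose silk ligatures on the right sciatic nerve. On day 7 they received a single i.t. dose in water for injection. Mechanical allodynia was measured 30 min later with an automatic von Frey device (0.5-26 g) on the midplantar hind paw. Data are %MPE, 6-12 rats/group, ANOVA with Bonferroni.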

The species entered for series [13] is Rattus norvegicus. The series can be described thus: Antinociceptive activity in Wistar rat at 0.1 nmol, it after 30 mins by tail flick test. Type of series: functional. The method, boiled down:
as §4

The species named for series [14] is Rattus norvegicus. In words: Toxicity in Wistar rat chronic constriction injury model at 11 nmol, it measured 7 days post CCI challenge. Type of series: organism-based. To be noted: in vivo, icv_or_intrathecal, 168 h.
The species named for series [15] is Rattus norvegicus. The series can be described thus: Antiallodynic effect in Wistar rat chronic constriction injury model at 0.1 to 1 nmol, it measured 7 days post CCI challenge by Von Frey test. Type of series: functional, organism-based. The procedure, abridged: as §5
Series [16] deals with Rattus norvegicus. The series can be described thus: Antinociceptive activity in it dosed Wistar rat after 30 mins by tail flick test. Format: functional. The method, boiled down:
as §4

Series [17] has as its system Rattus norvegicus. The series can be described thus: Antiallodynic effect in Wistar rat chronic constriction injury model assessed as cross tolerance developement pretreated with morphine at 3.5 nmol, it qd for 6 days administered from 7 days post CCI challenge to day 13 measured 30 mins post compound challenge by cold plate test. Type of series: functional, organism-based. The procedure, abridged:
as §1

The subject of series [18] is Rattus norvegicus. The series can be described thus: Antiallodynic effect in it dosed Wistar rat measured 7 days post CCI challenge by Von Frey test. Format: functional. The method, boiled down:
as §5

Series [19] is filed under the species Rattus norvegicus. The series can be described thus: Toxicity in Wistar rat chronic constriction injury model at 9.5 nmol, it measured 7 days post CCI challenge. Type of series: organism-based. The following applies: in vivo, icv_or_intrathecal, 168 h.
The species entered for series [20] is Rattus norvegicus. In words: Antinociceptive activity in Wistar rat at 0.1 to 1 nmol, it after 30 mins by tail flick test. Format: functional, organism-based. The procedure, abridged: as §4

Active and inactive are the calls of the source.

As for `Cc1cc(O)cc(C)c1C[C@H](N)C(=O)N[C@H](CCCNC(=N)N)C(=O)N[C@H]1Cc2ccccc2CN(CCC(=O)N(C)Cc2ccccc2)C1=O`, the result with Rattus norvegicus [1] and in the series on Rattus norvegicus [17] was inactive. Further, the Activity result is on record as “Non-toxic” in the series with Rattus norvegicus [2], “Non-toxic” in the series on Rattus norvegicus [3], “Non-toxic” in the series filed under Rattus norvegicus [11] and “Toxic” in the series listed under Rattus norvegicus [14]. The ED50 with Rattus norvegicus [4] was found to be 0.34 nmol; in the series with Rattus norvegicus [16] it was 2.78 nmol; in the series with Rattus norvegicus [18], 0.24 nmol. The outcome in the series with Rattus norvegicus [5], in the series listed under Rattus norvegicus [6], in the series filed under Rattus norvegicus [8], in the series with Rattus norvegicus [9] and in the series listed under Rattus norvegicus [15] was Active. In addition, the Ratio Ki in the series filed under Rattus norvegicus [7] was determined as 3.5. Also, the MPE stood at 30% in the series listed under Rattus norvegicus [10], 80% in the series filed under Rattus norvegicus [12] and 8.9% in the series filed under Rattus norvegicus [13].

Regarding `Cc1cc(O)cc(C)c1C[C@H](N)C(=O)N[C@H](CCCNC(=N)N)C(=O)N[C@H]1Cc2ccccc2CN(CC(=O)N(C)Cc2cc(C(F)(F)F)cc(C(F)(F)F)c2)C1=O`, the Activity entry in the series filed under Rattus norvegicus [19] is listed as “Toxic”; in the series filed under Rattus norvegicus [11] it was “Non-toxic”. Also, the outcome in the series filed under Rattus norvegicus [20], in the series with Rattus norvegicus [5], in the series listed under Rattus norvegicus [8], with Rattus norvegicus [9] and in the series filed under Rattus norvegicus [15] was Active. Also, the ED50 with Rattus norvegicus [4] is 1.14 nmol; in the series with Rattus norvegicus [16], 1.66 nmol; in the series with Rattus norvegicus [18], 1.05 nmol. The Ratio Ki in the series filed under Rattus norvegicus [7] turned out to be 25. For the same compound, the MPE was 30% in the series filed under Rattus norvegicus [10] and 60% in the series filed under Rattus norvegicus [12].

(Values after ChEMBL document CHEMBL3407477, “Synthesis and biological evaluation of compact, conformationally constrained bifunctional opioid agonist - neurokinin-1 antagonist peptidomimetics” (Eur J Med Chem, 2015).)
